Results from PMC13499490 (International Journal for Parasitology: Drugs and Drug …, 2026).

Experiments:
Plasmodium falciparum = settings: ref Plouffe et al., 2008; cited from earlier work
[1] = tested on: supplemented TCH extract translating capped and polyadenylated Renilla mRNA; assay: Miniaturized low-volume; format: biochemical, Trypanosoma cruzi; settings: 8 μL; for % Inhibition (40 µM): Table S3, 40 µM; for inhibition of translation in T. cruzi extract (in words): 40 μM, 2 h, Fig. 3B
[2] = tested on: protein synthesis in T. cruzi epimastigotes (WT, DM28c strain); assay: Puromycylation assay in living epimastigotes; format: cell-based, Trypanosoma cruzi; settings: 40 μM, 1 h pre-incubation, then puromycin 10 μg/mL 15 min
How it was run: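 Dm28c epimastigotes at 1 × 10⁷/mL in LIT-10% FBS, preincubated 1 h at 28°C with test compound (40 μM, from DMSO), with DMSO and 5 μM cycloheximide controls. Puromycin at 10 μg/mL, 15 min, 28°C; cells RIPA-lysed. 20 μg protein run on 10% SDS-PAGE and blotted with anti-puromycin mAb (1:100, overnight, 4°C), then IRDye680 secondary; anti-aldolase loading control. 150–20 kDa signal quantified relative to DMSO; 2–4 independent experiments.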

[3] = tested on: rabbit reticulocytes (Retic Lysate IVT kit) translating Renilla mRNA; assay: In vitro translation by rabbit reticulocyte lysate; format: biochemical; settings: 10 µM, 1 hour, Fig. S5
How it was run: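 Commercial rabbit reticulocyte lysate run per kit instructions, 0.6 μg per reaction of the capped, polyadenylated Renilla luciferase mRNA used in the parasite-extract assays.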

[4] = tested on: T. cruzi epimastigotes (DM28c); assay: Epimastigote proliferation, SYBR Green assay; format: cell-based, Trypanosoma cruzi; settings: for EC50: Trypanosoma cruzi, 72 h, read-out: EC50 epimastigote proliferation; for concentration for maximal inhibition / full block of epimastigote growth: growth curves; for effect on epimastigote growth (in words): Fig. S2, 1% DMSO
[5] = tested on: T. cruzi amastigotes (Sylvio X10/1 clone) in U2OS cells; assay: Intracellular amastigote proliferation in infected U2OS cells; format: cell-based, Trypanosoma cruzi; settings: for EC50: Trypanosoma cruzi, U2OS, 48 h, read-out: EC50 intracellular amastigotes; for selectivity index: from EC50 and CC50 averages, U2OS cells
How it was run: (§1)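 U2OS cells, grown in DMEM with 10% FBS at 37°C and 5% CO2, seeded at 500 cells/well in 384-well plates and infected after 24 h with 5000 Sylvio X10/1 trypomastigotes. Treated 24 h later with test compound (100 μM to 0.7 nM, 0.5% DMSO) for 48 h, with benznidazole and DMSO controls. Cells fixed in 4% paraformaldehyde, stained with DAPI and DRAQ5, imaged by high-content analysis. Amastigote-to-cell ratio normalised to untreated (100%) and non-infected (0%) wells. EC50 and CC50 from three-parameter nonlinear fit; selectivity index from mean EC50 and CC50.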

[6] = Host cell cytotoxicity in infected U2OS cells; format: cell-based; settings: human
How it was run: as §1

[7] = tested on: T. cruzi amastigotes (DM28c parasite strain) in Vero cells; assay: Amastigote proliferation and cytotoxicity in Vero cells; format: cell-based, Trypanosoma cruzi; settings: DM28c trypomastigotes, Fig. S6
[8] = tested on: T. cruzi extracts (TCH) translating capped and polyadenylated Renilla luciferase reporter mRNA; format: biochemical, Trypanosoma cruzi; settings: for % Inhibition: initial screen, 40 μM, Renilla luciferase signal relative to DMSO; for concentration above which translation was fully inhibited: Fig. 3C
[9] = tested on: T. cruzi parasite extract translating Renilla mRNA; assay: Miniaturized 5 μL T. cruzi in vitro translation assay; format: biochemical, Trypanosoma cruzi; settings: 5 μl format, 40 μM, Fig. 5D
How it was run: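 Extract from DM28c-derived epimastigotes, lysed by nitrogen cavitation; the 30,000 × g supernatant was supplemented with translation buffer containing ATP, GTP, creatine phosphate/kinase, amino acids and spermidine. Reaction of 5 μL: 2 μL lysate, 1 μL test compound (40 μM), 2 μL SP6-transcribed capped, polyadenylated spliced-leader–Renilla luciferase mRNA (22 ng). Luminescence read after adding Renilla luciferase reagent.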

PAK4 = settings: mammalian cells; ref Pereira-Veiga et al., 2025; cited from earlier work

c1ccc(Nc2nc(NCC3CCCO3)c3ccccc3n2)cc1 (stereo not drawn) [Compound 97]
Plasmodium falciparum inhibition (in words) (Plasmodium falciparum): inhibit Plasmodium falciparum

CN(C)c1nc(NCC2CCCO2)c2ccccc2n1.Cl (stereo not drawn) [Compound 39F]
% Inhibition (40 µM) [1]: around 50%

Cl.Fc1ccc(Nc2nc(NCC3CCCO3)c3ccccc3n2)cc1 (stereo not drawn) [Compound 39D]
puromycin incorporation into elongating protein chains (in words) [2]: inhibited puromycin incorporation

Cl.Oc1ccc(Nc2nc(NCC3CCCO3)c3ccccc3n2)cc1 (stereo not drawn) [Compound 39B]
% Inhibition (40 µM) [1]: over 50%

COc1ccccc1Nc1nc(NCC2CCCO2)c2ccccc2n1 (stereo not drawn) [Compound 39G]
% Inhibition (40 µM) [1]: over 50%
inhibition of protein synthesis by reticulocyte lysate (in words) [3]: did not inhibit
puromycin incorporation into elongating protein chains (in words) [2]: inhibited puromycin incorporation
EC50 [4]: 2.8 ± 0.2 µM
concentration for maximal inhibition / full block of epimastigote growth [4]: ~15 µM
EC50 [5]: 0.08 ± 0.07 µM
selectivity index [5]: ~415
CC50 at 48 h [6]: 33 ± 20 µM
EC50 and CC50 values compared with the U2OS/Sylvio experiment (in words) [7]: slightly high values
Plasmodium falciparum inhibition (in words) (Plasmodium falciparum): P. falciparum inhibitors

Cl.OCCNc1nc(NCC2CCCO2)c2ccccc2n1 (stereo not drawn) [Compound 39I]
% Inhibition (40 µM) [1]: over 50%

Cl.c1ccc(CNc2nc(NCC3CCCO3)c3ccccc3n2)nc1 (stereo not drawn) [Compound 39M]
% Inhibition (40 µM) [1]: less than 40%

C[C@@H]1[C@H](O)[C@@H](C)/C=C/C=C/C=C/C=C/C=C/C=C/C=C/[C@H](O[C@@H]2O[C@H](C)[C@@H](O)[C@H](N)[C@@H]2O)C[C@@H]2O[C@](O)(C[C@@H](O)C[C@@H](O)[C@H](O)CC[C@@H](O)C[C@@H](O)CC(=O)O[C@H]1C)C[C@H](O)[C@H]2C(=O)O [Compound 108, Amphotericin B]
% Inhibition [8]: ~100%

Cl.OCCNc1nc(Nc2ccccc2)nc2ccccc12 [Compound 39L]
% Inhibition (40 µM) ([1]; 40 µM): around 50%

CN[C@@H]1C[C@H](N)[C@@H](O)[C@H](O[C@H]2O[C@H](CO)[C@H](O)[C@@H]3O[C@@]4(O[C@@H]23)O[C@H]([C@H](N)CO)[C@H](O)[C@H](O)[C@H]4O)[C@H]1O [hygromycin]
concentration above which translation was fully inhibited [8]: above 50 nM

C[C@@H]1C[C@@H]([C@H](O)CC2CC(=O)NC(=O)C2)C(=O)[C@@H](C)C1 [cycloheximide]
concentration above which translation was fully inhibited [8]: above 0.5 μM

Cl.Clc1cccc(Nc2nc(N3CCOCC3)c3ccccc3n2)c1 [Compound 39K]
% Inhibition (40 µM) [1]: over 50%

CC1CCC(C(C)C)C(OC(=O)Cn2c(-c3ccc(Br)cc3)[n+](C)c3ccccc32)C1.[Cl-] (stereo not drawn) [Compound 3]
% Inhibition [8]: ~20%

Cl.Fc1cccc(Nc2nc(NCC3CCCO3)c3ccccc3n2)c1 (stereo not drawn) [Compound 39A]
% Inhibition (40 µM) [1]: over 50%

COc1cccc(Nc2nc(NCC3CCCO3)c3ccccc3n2)c1.Cl (stereo not drawn) [Compound 39]
% Inhibition [8]: ~20%
inhibition of in vitro translation (in words) [9]: clear inhibition
puromycin incorporation into elongating protein chains (in words) [2]: inhibited puromycin incorporation
PAK4 inhibition (in words) (PAK4): inhibit PAK4

Fc1ccccc1Nc1nc(NCC2CCCO2)c2ccccc2n1 (stereo not drawn) [Compound 39H]
% Inhibition (40 µM) ([1]; 40 µM): over 50%
puromycin incorporation into elongating protein chains (in words) [2]: inhibited puromycin incorporation
EC50 [4]: 4.8 ± 2 µM
concentration for maximal inhibition / full block of epimastigote growth [4]: > 50 µM
EC50 [5]: 0.4 ± 0.2 µM
selectivity index [5]: ~200
CC50 at 48 h [6]: 84 ± 40 µM
EC50 and CC50 values compared with the U2OS/Sylvio experiment (in words) [7]: Comparable values
Plasmodium falciparum inhibition (in words) (Plasmodium falciparum): P. falciparum inhibitors

NC[C@@H]1O[C@H](O[C@H]2[C@@H](O)[C@H](O[C@@H]3[C@@H](O)[C@H](N)C[C@H](N)[C@H]3O[C@H]3O[C@H](CO)[C@@H](O)[C@H](O)[C@H]3N)O[C@@H]2CO)[C@H](N)[C@@H](O)[C@@H]1O [Paromomycin, reference compound]
inhibition of translation in T. cruzi extract (in words) [1]: did not inhibit translation
inhibition of translation in T. cruzi extract (in words) ([1]; listed as paromomycin): had no effect
effect on epimastigote growth (in words) [4]: did not affect parasite growth
effect on epimastigote growth (in words) ([4]; listed as paromomycin): did not impact T. cruzi proliferation

Cc1ccc2c(c1)sc(-c1ccc(N(C)C)cc1)[n+]2C.[I-] [Compound 43]
puromycin incorporation into elongating protein chains (in words) [2]: inhibited puromycin incorporation

c1ccc2c(NCC3CCCO3)nc(Nc3ccncc3)nc2c1 (stereo not drawn) [Compound 39C]
% Inhibition (40 µM) [1]: around 50%
